In experiment [1] the target is T1, Tyrosine-protein phosphatase non-receptor type 1 (Mus musculus) (UniProt P35821).
T1 sequence (whole entry): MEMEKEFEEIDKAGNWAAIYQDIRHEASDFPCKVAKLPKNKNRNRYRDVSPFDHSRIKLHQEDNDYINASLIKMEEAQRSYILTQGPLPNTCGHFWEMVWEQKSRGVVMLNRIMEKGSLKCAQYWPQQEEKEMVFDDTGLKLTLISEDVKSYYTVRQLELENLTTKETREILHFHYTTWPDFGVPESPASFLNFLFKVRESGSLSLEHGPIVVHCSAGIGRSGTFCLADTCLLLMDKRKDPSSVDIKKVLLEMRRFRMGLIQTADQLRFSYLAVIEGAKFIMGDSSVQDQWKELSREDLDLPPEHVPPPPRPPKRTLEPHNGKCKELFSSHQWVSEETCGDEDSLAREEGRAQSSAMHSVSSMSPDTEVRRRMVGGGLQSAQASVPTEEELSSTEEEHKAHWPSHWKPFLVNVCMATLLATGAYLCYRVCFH
Description: (§1) In vitro inhibitory activity against PTP1B at 100 uM 10 min incubation. The essentials:
(§2)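 p-Nitrophenylphosphate (10 mM) as substrate in 50 mM HEPES buffer, pH 7, with 1 mM EDTA and DTT. Compounds tested at 100 µM, with sodium vanadate as reference control. Result given as percent inhibition of phosphatase activity, mean of three independent experiments.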

Experiment [2] concerns the target Tyrosine-protein phosphatase non-receptor type 1 (Mus musculus) (UniProt P35821). The experiment is described as §1. The procedure, abridged:
as §2
The source holds these as a separate data set.

`CC(=O)c1ccc(OCCc2ccccc2)cc1OC(=O)c1ccc(F)cc1`: the inhibition (in general, how much of the control response was suppressed) in experiment [1] was “No inhibition”.

Regarding `CC(=O)c1ccc(OCC#N)cc1O`, the inhibition in experiment [1] was determined as 22.4%.

In the case of `N#CCOc1ccc(/C(O)=C/C(=O)c2ccc(F)cc2)c(O)c1`, in experiment [1], the inhibition entry was “No inhibition”.

Regarding `O=C(/C=C(\O)c1ccc2occc2c1O)c1ccc(C(F)(F)F)cc1`, the inhibition result in experiment [1] was “No inhibition”.

`CC(=O)c1cc2ccoc2cc1OC(=O)c1ccccc1`: in experiment [1], the inhibition result was “No inhibition”.

As for `CC(=O)c1ccc(OCC#N)cc1OC(=O)c1ccccc1`, in experiment [1], the inhibition is 12.8%.

With `CC(=O)c1ccc2occc2c1O`, in experiment [1], the inhibition entry was “No inhibition”.

As for `COc1ccc(C(=O)Oc2cc3occc3cc2C(C)=O)cc1`, the inhibition in experiment [1] came out at 13.5%.

For `CC(=O)c1ccc2occc2c1OC(=O)c1ccc(Cl)c(Cl)c1`, the inhibition in experiment [1] was 54.1%.

In the case of `O=C(/C=C(\O)c1ccc(OCCc2ccccc2)cc1O)c1ccc(F)cc1`, the inhibition entry in experiment [1] is “No inhibition”.

The compound `CC(=O)c1cc2ccoc2cc1OC(=O)c1ccc2c(c1)OCO2` displayed an inhibition in experiment [1] of 34%.

On to `CC(=O)c1cc2ccoc2cc1O`, for which the inhibition in experiment [1] stood at 19.1%.

In experiment [1], `CC(=O)c1ccc2occc2c1OC(=O)c1ccc(C(F)(F)F)cc1` displayed an inhibition of 32.4%.

`CC(=O)c1ccc(OCCc2ccccc2)cc1O` displayed an inhibition in experiment [1] of 38.6%.

Take `N#CCOc1ccc(/C(O)=C/C(=O)c2ccccc2)c(O)c1`: the inhibition entry in experiment [1] was “No inhibition”.

In experiment [1], `CC(=O)c1ccc2occc2c1OC(=O)c1ccccc1` yielded an inhibition of 43.2%.

SODIUM ORTHOVANAD returned an inhibition in experiment [2] of 56.2%.

As to `CC(=O)c1ccc(OCCO)cc1O`, the inhibition entry in experiment [1] is “No inhibition”.

Turning to `CC(=O)c1ccc(OCC2CO2)cc1O` (stereo not drawn), the inhibition in experiment [1] came to 22.4%.

As for `C=CCOc1ccc(C(C)=O)c(O)c1`, the inhibition entry in experiment [1] was “No inhibition”.

As to `COc1ccc(C(=O)Oc2cc3occc3cc2C(C)=O)cc1OC`, the inhibition result in experiment [1] was “No inhibition”.

Take `CC(=O)c1ccc(OCC#N)cc1OC(=O)c1ccc(F)cc1`: in experiment [1], the inhibition result is “No inhibition”.

`COc1cccc(C(=O)Oc2cc3occc3cc2C(C)=O)c1` registered an inhibition in experiment [1] of 8.1%.

The record behind these values is ChEMBL document CHEMBL1140253, “Synthesis of functionalized acetophenones as protein tyrosine phosphatase 1B inhibitors” (Bioorg Med Chem Lett, 2005).
